Data: ChEMBL document CHEMBL4706770, “SD-91 as A Potent and Selective STAT3 Degrader Capable of Achieving Complete and Long-Lasting Tumor Regression” (ACS Med Chem Lett, 2021)
pIC50: −log10 of the molar value. The source made the active and inactive calls. No cut-off for these calls is given here.

Experiments:
SU-DHL-1 [1] = assay: Antiproliferative activity against human SU-DHL-1 cells assessed as cell growth inhibition incubated for 4 days by CellTiter-Glo asssay; format: functional, cell-based; settings: SU-DHL-1, 96 h
How it was run: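 Growth inhibition tested in MOLM-16 acute leukemia and SU-DHL-1 and SUP-M2 lymphoma cell lines.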

[2] = target: T1, Signal transducer and activator of transcription 6 (Homo sapiens) (UniProt P42226); assay: Induction of STAT6 degradation in human SU-DHL-1 cells at 0.25 to 100 uM incubated for 14 hrs by Western blot analysis; format: cell-based; settings: dose 0.25-100 µM
T1 sequence (whole entry): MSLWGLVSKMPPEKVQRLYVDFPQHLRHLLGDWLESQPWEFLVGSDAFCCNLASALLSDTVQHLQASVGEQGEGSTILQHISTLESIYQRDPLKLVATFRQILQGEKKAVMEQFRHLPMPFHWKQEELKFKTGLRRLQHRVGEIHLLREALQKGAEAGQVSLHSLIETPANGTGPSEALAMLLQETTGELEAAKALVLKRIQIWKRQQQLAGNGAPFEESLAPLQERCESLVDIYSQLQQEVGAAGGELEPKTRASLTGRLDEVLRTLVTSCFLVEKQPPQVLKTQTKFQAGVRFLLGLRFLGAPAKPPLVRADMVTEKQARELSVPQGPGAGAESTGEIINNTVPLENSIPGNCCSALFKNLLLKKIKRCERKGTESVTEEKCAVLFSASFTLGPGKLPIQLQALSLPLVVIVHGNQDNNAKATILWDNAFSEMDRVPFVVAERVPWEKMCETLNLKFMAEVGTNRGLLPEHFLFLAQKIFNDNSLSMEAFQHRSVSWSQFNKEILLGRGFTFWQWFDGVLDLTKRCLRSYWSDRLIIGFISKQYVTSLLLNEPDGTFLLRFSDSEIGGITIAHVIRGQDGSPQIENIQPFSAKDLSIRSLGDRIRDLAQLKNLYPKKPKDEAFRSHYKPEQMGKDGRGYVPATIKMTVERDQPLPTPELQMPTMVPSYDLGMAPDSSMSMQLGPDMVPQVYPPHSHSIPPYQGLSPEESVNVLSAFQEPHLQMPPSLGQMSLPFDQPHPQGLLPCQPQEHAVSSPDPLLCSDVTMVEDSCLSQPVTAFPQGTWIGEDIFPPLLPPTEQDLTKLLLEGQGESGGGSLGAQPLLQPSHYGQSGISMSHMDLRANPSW

[3] = target: Signal transducer and activator of transcription 2 (Homo sapiens, UniProt P52630); assay: Induction of STAT2 degradation in human SUP-M2 cells at 0.25 to 100 uM incubated for 14 hrs by Western blot analysis; format: cell-based; settings: SUPM2, dose 0.25-100 µM
Signal transducer and activator of transcription 2, sequence (P52630 whole entry): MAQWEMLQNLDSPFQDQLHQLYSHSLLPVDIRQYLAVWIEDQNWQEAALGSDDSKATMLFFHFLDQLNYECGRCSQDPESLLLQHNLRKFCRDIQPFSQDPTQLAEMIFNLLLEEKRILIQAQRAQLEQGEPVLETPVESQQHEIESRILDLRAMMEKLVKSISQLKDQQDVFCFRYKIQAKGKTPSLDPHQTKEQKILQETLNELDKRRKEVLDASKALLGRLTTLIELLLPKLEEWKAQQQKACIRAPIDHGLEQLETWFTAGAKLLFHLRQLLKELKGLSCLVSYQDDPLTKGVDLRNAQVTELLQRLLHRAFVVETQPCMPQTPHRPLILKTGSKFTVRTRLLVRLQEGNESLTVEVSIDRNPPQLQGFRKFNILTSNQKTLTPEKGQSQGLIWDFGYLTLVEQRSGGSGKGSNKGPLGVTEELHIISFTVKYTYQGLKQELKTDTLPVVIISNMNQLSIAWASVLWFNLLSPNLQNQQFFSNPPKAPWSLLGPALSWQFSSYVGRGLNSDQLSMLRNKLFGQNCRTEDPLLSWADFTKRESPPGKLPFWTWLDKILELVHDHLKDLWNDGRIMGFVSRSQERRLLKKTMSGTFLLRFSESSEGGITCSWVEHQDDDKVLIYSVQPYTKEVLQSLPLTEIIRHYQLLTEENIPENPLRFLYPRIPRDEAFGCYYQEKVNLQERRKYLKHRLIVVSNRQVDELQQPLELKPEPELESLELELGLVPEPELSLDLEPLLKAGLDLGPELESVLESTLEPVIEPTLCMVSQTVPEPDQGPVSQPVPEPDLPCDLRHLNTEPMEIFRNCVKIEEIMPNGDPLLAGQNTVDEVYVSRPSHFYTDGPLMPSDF
How it was run: (§1)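 SU-DHL-1 or SUP-M2 cells treated over 25 nM to 100 μM. STAT family proteins assessed by Western blot.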

[4] = target: T2, Signal transducer and activator of transcription 5A (Homo sapiens) (UniProt P42229); assay: Induction of STAT5 degradation in human MOLM16 cells at 0.25 to 100 uM incubated for 4 hrs by Western blot analysis; format: cell-based; settings: dose 0.25-100 µM
T2 sequence (whole entry): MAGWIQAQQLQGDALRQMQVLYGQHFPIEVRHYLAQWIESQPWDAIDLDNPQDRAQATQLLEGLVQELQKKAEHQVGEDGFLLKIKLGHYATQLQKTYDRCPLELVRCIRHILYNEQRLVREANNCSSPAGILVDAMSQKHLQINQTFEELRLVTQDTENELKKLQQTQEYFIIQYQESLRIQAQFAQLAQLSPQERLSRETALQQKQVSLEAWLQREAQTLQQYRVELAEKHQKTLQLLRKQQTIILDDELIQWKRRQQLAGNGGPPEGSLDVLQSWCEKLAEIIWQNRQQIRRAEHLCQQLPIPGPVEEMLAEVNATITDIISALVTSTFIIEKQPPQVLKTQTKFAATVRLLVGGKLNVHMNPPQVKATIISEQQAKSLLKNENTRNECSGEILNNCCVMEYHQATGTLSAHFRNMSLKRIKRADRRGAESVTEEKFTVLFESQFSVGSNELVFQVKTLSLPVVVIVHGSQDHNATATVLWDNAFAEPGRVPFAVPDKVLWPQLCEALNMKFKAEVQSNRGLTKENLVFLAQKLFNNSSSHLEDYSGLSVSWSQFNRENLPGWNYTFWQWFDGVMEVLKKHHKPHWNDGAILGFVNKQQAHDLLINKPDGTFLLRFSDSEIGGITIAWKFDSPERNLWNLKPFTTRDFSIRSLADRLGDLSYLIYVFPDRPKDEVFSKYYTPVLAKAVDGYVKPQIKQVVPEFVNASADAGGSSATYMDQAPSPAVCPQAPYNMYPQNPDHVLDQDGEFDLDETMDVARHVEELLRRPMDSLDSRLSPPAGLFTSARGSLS
How it was run: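 Cells treated 4 h with compounds across 25 nM to 100 μM; STAT proteins detected by Western blot with GAPDH as loading control; STAT3 DC50 estimated by densitometry of STAT3 relative to GAPDH. Applies to MOLM-16 for all STATs, and to SU-DHL-1 and SUP-M2 for STAT3.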

[5] = target: T3, Signal transducer and activator of transcription 1-alpha/beta (Homo sapiens) (UniProt P42224); assay: Induction of STAT1 degradation in human SU-DHL-1 cells at 0.25 to 100 uM incubated for 14 hrs by Western blot analysis; format: cell-based; settings: dose 0.25-100 µM; how it was run: as §1
T3 sequence (whole entry): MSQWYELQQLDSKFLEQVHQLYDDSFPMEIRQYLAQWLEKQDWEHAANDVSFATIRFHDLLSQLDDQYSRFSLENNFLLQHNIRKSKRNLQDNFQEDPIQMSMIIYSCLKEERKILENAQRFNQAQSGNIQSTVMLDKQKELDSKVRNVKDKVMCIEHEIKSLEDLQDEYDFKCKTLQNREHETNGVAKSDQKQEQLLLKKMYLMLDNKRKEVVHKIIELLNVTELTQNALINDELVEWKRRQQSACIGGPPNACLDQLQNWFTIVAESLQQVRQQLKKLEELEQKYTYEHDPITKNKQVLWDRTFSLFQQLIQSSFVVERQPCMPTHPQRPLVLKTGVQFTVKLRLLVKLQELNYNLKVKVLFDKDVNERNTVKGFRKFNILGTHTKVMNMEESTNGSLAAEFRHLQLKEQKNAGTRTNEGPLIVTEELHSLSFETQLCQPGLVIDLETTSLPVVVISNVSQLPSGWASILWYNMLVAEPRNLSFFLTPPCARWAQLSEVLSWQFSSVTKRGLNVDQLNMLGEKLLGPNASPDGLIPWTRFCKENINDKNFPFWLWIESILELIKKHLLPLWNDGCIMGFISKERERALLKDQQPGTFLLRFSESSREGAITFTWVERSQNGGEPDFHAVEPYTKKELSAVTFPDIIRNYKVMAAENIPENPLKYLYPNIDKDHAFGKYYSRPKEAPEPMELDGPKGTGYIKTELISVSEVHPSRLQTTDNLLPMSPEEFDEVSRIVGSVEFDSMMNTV

SU-DHL-1 [6] = assay: Induction of STAT4 expression in human SU-DHL-1 cells at 0.25 to 100 uM incubated for 4 hrs by Western blot analysis; format: functional, cell-based; settings: dose 0.25-100 µM

**Q.** NC(=O)CC[C@H](NC(=O)[C@@H]1CC[C@@H]2CCN(C(=O)CCCCCC#Cc3cccc4c3CN(C3CCC(=O)NC3=O)C4=O)C[C@H](NC(=O)c3cc4cc(C(=O)P(=O)(O)O)ccc4[nH]3)C(=O)N21)C(=O)NC(c1ccccc1)c1ccccc1 (stereo not given in full) was tested. Which pIC50 (SU-DHL-1 [1]) did it give?
**A.** The pIC50 was 5.59.

**Q.** What about the Activity [2] of the same compound?
**A.** The Activity was “inactive”.

**Q.** What about the Activity [3] of the same compound?
**A.** The Activity was “inactive”.

**Q.** What about the Activity [4] of the same compound?
**A.** Its Activity is “inactive”.

**Q.** What about the Activity [5] of the same compound?
**A.** Its Activity is “inactive”.

**Q.** What about the Activity (SU-DHL-1 [6]) of the same compound?
**A.** Its Activity is “Active”.

**Q.** With CC(=O)N1CC[C@H]2CC[C@@H](C(=O)N[C@@H](CCC(N)=O)C(=O)NC(c3ccccc3)c3ccccc3)N2C(=O)[C@@H](NC(=O)c2cc3cc(C(=O)P(=O)(O)O)ccc3[nH]2)C1 as the compound, how does the pIC50 (SU-DHL-1 [1]) read?
**A.** Its pIC50 is < 5.00.

**Q.** What about the Activity [2] of the same compound?
**A.** Its Activity is “inactive”.

**Q.** And the Activity [3]?
**A.** The Activity was “inactive”.

**Q.** And the Activity [4]?
**A.** The Activity was “inactive”.

**Q.** And the Activity [5]?
**A.** The Activity was “inactive”.

**Q.** And the Activity (SU-DHL-1 [6])?
**A.** The Activity was “inactive”.

**Q.** How did the pIC50 (SU-DHL-1 [1]) turn out when NC(=O)CC[C@H](NC(=O)[C@@H]1CC[C@@H]2CCN(C(=O)CCCCCC#Cc3cccc4c3CN(C3CCC(=O)NC3=O)C4=O)C[C@H](NC(=O)c3cc4cc(C(F)(F)P(=O)(O)O)ccc4[nH]3)C(=O)N21)C(=O)NC(c1ccccc1)c1ccccc1 (stereo not given in full) was run?
**A.** The pIC50 was 5.47.

**Q.** And the Activity (SU-DHL-1 [6])?
**A.** The Activity was “Active”.

**Q.** What does the source list for CC(=O)N1CC[C@H]2CC[C@@H](C(=O)N[C@@H](CCC(N)=O)C(=O)NC(c3ccccc3)c3ccccc3)N2C(=O)[C@@H](NC(=O)c2cc3cc(C(F)(F)P(=O)(O)O)ccc3[nH]2)C1?
**A.** pIC50 (SU-DHL-1 [1]): < 5.00; Activity [2]: inactive; Activity [3]: inactive; Activity [4]: inactive; Activity [5]: inactive; Activity (SU-DHL-1 [6]): inactive
